Data published in ChEMBL document CHEMBL5724801, “EUbOPEN Chemogenomics Library - Multiplex” (2024).
Where “and” joins values, the source holds several entries; their conditions need not be identical. Identical values can stand only once.

Tested on: Fibroblast
Test: Multiplex assay against human fibroblast
Assay type: toxicity, cell-based
Outline: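 At seeding, live cells were stained with Hoechst33342, BioTracker Green Microtubule Cytoskeleton Dye, MitoTracker Red and Annexin V Alexa Fluor 680. After compound addition they were imaged on a CQ1 microscope at 37°C and 5% CO2, and CellPathfinder machine-learning gating sorted them into Hoechst high-intensity objects or normal cells, with normal cells further split into healthy, pyknosed or fragmented nuclei and pyknosed cells into mitotic or apoptotic. Tubulin, mitochondrial-mass and membrane-permeability phenotypes are given as per cents of cells with healthy nuclei.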

[1] = 12 h, 1 µM, compound concentration 1 uM
[2] = 12 h, 10 µM, compound concentration 10 uM
[3] = 24 h, 1 µM, compound concentration 1 uM
[4] = 24 h, 10 µM, compound concentration 10 uM
[5] = 48 h, 1 µM, compound concentration 1 uM
[6] = 48 h, 10 µM, compound concentration 10 uM

Compound: Cc1cc(=O)n(C)c2cc(N3C(=O)CC[C@H](NS(=O)(=O)CC(C)C)[C@H]3c3ccc(Cl)cc3)ccc12
- Population Apoptotic (%) [1]: 31% and 38%
- Population Fragmented Nuclei (%) [1]: 16% and 20%
- Population Healthy Nuclei (%) [1]: 56% and 38%
- Population Hoechst High Intensity Objects (%) [1]: 2% and 10%
- Population Membrane Permeable-Phenotype (%) [1]: 0% and 8%
- Population Mitochondria Different-Phenotype (%) [1]: 4%
- Population Mitotic Cells (%) [1]: 68% and 62%
- Population Normal (%) [1]: 97% and 89%
- Population Pyknosed Nuclei (%) [1]: 26% and 40%
- Population Tubulin-Different-Phenotype (%) [1]: 34% and 61%
- Total Cell Count [1]: 135 and 137
- Population Apoptotic (%) [2]: 41% and 18%
- Population Fragmented Nuclei (%) [2]: 11% and 26%
- Population Healthy Nuclei (%) [2]: 40% and 31%
- Population Hoechst High Intensity Objects (%) [2]: 3% and 11%
- Population Membrane Permeable-Phenotype (%) [2]: 1% and 8%
- Population Mitochondria Different-Phenotype (%) [2]: 8%
- Population Mitotic Cells (%) [2]: 58% and 82%
- Population Normal (%) [2]: 96% and 88%
- Population Pyknosed Nuclei (%) [2]: 48% and 42%
- Population Tubulin-Different-Phenotype (%) [2]: 86% and 94%
- Total Cell Count [2]: 149 and 133
- Population Apoptotic (%) [3]: 34% and 50%
- Population Fragmented Nuclei (%) [3]: 18% and 26%
- Population Healthy Nuclei (%) [3]: 62% and 44%
- Population Hoechst High Intensity Objects (%) [3]: 2% and 10%
- Population Mitochondria Different-Phenotype (%) [3]: 4% and 5%
- Population Mitotic Cells (%) [3]: 65% and 50%
- Population Normal (%) [3]: 97% and 89%
- Population Pyknosed Nuclei (%) [3]: 18% and 29%
- Population Tubulin-Different-Phenotype (%) [3]: 24% and 70%
- Total Cell Count [3]: 140 and 128
- Population Apoptotic (%) [4]: 43% and 42%
- Population Fragmented Nuclei (%) [4]: 14% and 28%
- Population Healthy Nuclei (%) [4]: 46% and 26%
- Population Hoechst High Intensity Objects (%) [4]: 10% and 8%
- Population Membrane Permeable-Phenotype (%) [4]: 0% and 17%
- Population Mitochondria Different-Phenotype (%) [4]: 19% and 8%
- Population Mitotic Cells (%) [4]: 56% and 57%
- Population Normal (%) [4]: 90% and 91%
- Population Pyknosed Nuclei (%) [4]: 39% and 45%
- Population Tubulin-Different-Phenotype (%) [4]: 88% and 85%
- Total Cell Count [4]: 150 and 143
- Population Apoptotic (%) [5]: 48% and 46%
- Population Fragmented Nuclei (%) [5]: 27% and 35%
- Population Healthy Nuclei (%) [5]: 54%
- Population Hoechst High Intensity Objects (%) [5]: 2% and 7%
- Population Membrane Permeable-Phenotype (%) [5]: 1% and 8%
- Population Mitochondria Different-Phenotype (%) [5]: 2% and 8%
- Population Mitotic Cells (%) [5]: 52% and 53%
- Population Normal (%) [5]: 97% and 92%
- Population Pyknosed Nuclei (%) [5]: 18% and 9%
- Population Tubulin-Different-Phenotype (%) [5]: 27% and 73%
- Total Cell Count [5]: 141 and 142
- Population Apoptotic (%) [6]: 61% and 54%
- Population Fragmented Nuclei (%) [6]: 23% and 34%
- Population Healthy Nuclei (%) [6]: 38% and 37%
- Population Hoechst High Intensity Objects (%) [6]: 15% and 10%
- Population Membrane Permeable-Phenotype (%) [6]: 0% and 25%
- Population Mitochondria Different-Phenotype (%) [6]: 24% and 8%
- Population Mitotic Cells (%) [6]: 38% and 45%
- Population Normal (%) [6]: 84% and 89%
- Population Pyknosed Nuclei (%) [6]: 37% and 27%
- Population Tubulin-Different-Phenotype (%) [6]: 92% and 87%
- Total Cell Count [6]: 153 and 141

Compound: Cc1ccc(OCC(O)C(C)NC(C)C)c2c1CCC2.Cl (stereo unspecified)
- Population Apoptotic (%) [1]: 36% and 28%
- Population Fragmented Nuclei (%) [1]: 10% and 17%
- Population Healthy Nuclei (%) [1]: 68% and 55%
- Population Hoechst High Intensity Objects (%) [1]: 0% and 9%
- Population Membrane Permeable-Phenotype (%) [1]: 0% and 4%
- Population Mitochondria Different-Phenotype (%) [1]: 3% and 7%
- Population Mitotic Cells (%) [1]: 63% and 71%
- Population Normal (%) [1]: 99% and 90%
- Population Pyknosed Nuclei (%) [1]: 20% and 27%
- Population Tubulin-Different-Phenotype (%) [1]: 26% and 50%
- Total Cell Count [1]: 159 and 210
- Population Apoptotic (%) [2]: 47% and 25%
- Population Fragmented Nuclei (%) [2]: 39% and 33%
- Population Healthy Nuclei (%) [2]: 47% and 50%
- Population Hoechst High Intensity Objects (%) [2]: 1% and 2%
- Population Membrane Permeable-Phenotype (%) [2]: 0% and 7%
- Population Mitochondria Different-Phenotype (%) [2]: 12% and 17%
- Population Mitotic Cells (%) [2]: 52% and 74%
- Population Normal (%) [2]: 98% and 97%
- Population Pyknosed Nuclei (%) [2]: 12% and 16%
- Population Tubulin-Different-Phenotype (%) [2]: 52% and 54%
- Total Cell Count [2]: 138 and 168
- Population Apoptotic (%) [3]: 57% and 20%
- Population Fragmented Nuclei (%) [3]: 11% and 27%
- Population Healthy Nuclei (%) [3]: 74% and 46%
- Population Hoechst High Intensity Objects (%) [3]: 0% and 15%
- Population Membrane Permeable-Phenotype (%) [3]: 4% and 1%
- Population Mitochondria Different-Phenotype (%) [3]: 5% and 8%
- Population Mitotic Cells (%) [3]: 42% and 80%
- Population Normal (%) [3]: 100% and 84%
- Population Pyknosed Nuclei (%) [3]: 13% and 26%
- Population Tubulin-Different-Phenotype (%) [3]: 30% and 52%
- Total Cell Count [3]: 154 and 201
- Population Apoptotic (%) [4]: 35% and 36%
- Population Fragmented Nuclei (%) [4]: 39% and 35%
- Population Healthy Nuclei (%) [4]: 49% and 50%
- Population Hoechst High Intensity Objects (%) [4]: 1% and 5%
- Population Membrane Permeable-Phenotype (%) [4]: 1% and 4%
- Population Mitochondria Different-Phenotype (%) [4]: 13% and 14%
- Population Mitotic Cells (%) [4]: 64% and 63%
- Population Normal (%) [4]: 98% and 94%
- Population Pyknosed Nuclei (%) [4]: 11% and 13%
- Population Tubulin-Different-Phenotype (%) [4]: 63% and 65%
- Total Cell Count [4]: 151 and 168
- Population Apoptotic (%) [5]: 64% and 34%
- Population Fragmented Nuclei (%) [5]: 16% and 37%
- Population Healthy Nuclei (%) [5]: 71% and 42%
- Population Hoechst High Intensity Objects (%) [5]: 4% and 11%
- Population Membrane Permeable-Phenotype (%) [5]: 0% and 5%
- Population Mitochondria Different-Phenotype (%) [5]: 1% and 8%
- Population Mitotic Cells (%) [5]: 35% and 65%
- Population Normal (%) [5]: 95% and 88%
- Population Pyknosed Nuclei (%) [5]: 11% and 20%
- Population Tubulin-Different-Phenotype (%) [5]: 23% and 60%
- Total Cell Count [5]: 155 and 196
- Population Apoptotic (%) [6]: 71% and 60%
- Population Fragmented Nuclei (%) [6]: 35% and 39%
- Population Healthy Nuclei (%) [6]: 50%
- Population Hoechst High Intensity Objects (%) [6]: 1% and 7%
- Population Membrane Permeable-Phenotype (%) [6]: 0% and 5%
- Population Mitochondria Different-Phenotype (%) [6]: 9% and 10%
- Population Mitotic Cells (%) [6]: 28% and 40%
- Population Normal (%) [6]: 98% and 92%
- Population Pyknosed Nuclei (%) [6]: 13% and 10%
- Population Tubulin-Different-Phenotype (%) [6]: 68% and 63%
- Total Cell Count [6]: 155 and 157
